ChEMBL document CHEMBL2331335, “Synthesis of hemslecin A derivatives: a new class of hepatitis B virus inhibitors” (Bioorg Med Chem Lett, 2013)
One block for each compound: values may come before it.

How the values were obtained:
Hepatitis B virus [1] = experiment: Antiviral activity against HBV infected in human HepG2.2.15 cells assessed as inhibition of viral e antigen production; type: functional, organism-based; conditions: HepG2 2.2.15
Procedure, shortened: (§1)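 Assayed in HBV-producing HepG 2.2.15 cells, with tenofovir as positive control. HBsAg, HBeAg and HBV DNA replication were each measured, and IC50 was taken as the compound concentration giving 50% inhibition of the given marker.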

[2] = Selectivity index, ratio of CC50 for human HepG2.2.15 cells to IC50 for HBV infected in human HepG2.2.15 cells assessed as inhibition of viral e antigen production; type: functional
Procedure, shortened: (§2)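 Selectivity index was calculated as CC50 (HepG 2.2.15 cytotoxicity) divided by IC50 for the given marker (HBV DNA replication, HBeAg or HBsAg), all measured in HepG 2.2.15 cells.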

Hepatitis B virus [3] = experiment: Antiviral activity against HBV infected in human HepG2.2.15 cells assessed as inhibition of viral DNA replication; type: functional, organism-based; conditions: HepG2 2.2.15; procedure, shortened: as §1
Hepatitis B virus [4] = experiment: Antiviral activity against HBV infected in human HepG2.2.15 cells assessed as inhibition of viral surface antigen production; type: functional, organism-based; conditions: HepG2 2.2.15; procedure, shortened: as §1
[5] = Selectivity index, ratio of CC50 for human HepG2.2.15 cells to IC50 for HBV infected in human HepG2.2.15 cells assessed as inhibition of viral surface antigen production; type: functional; procedure, shortened: as §2
[6] = Cytotoxicity against human HepG2.2.15 cells; type: cell-based, HepG2 2.2.15
Procedure, shortened: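 Cytotoxicity was tested in HepG 2.2.15 cells alongside the anti-HBV assay. CC50 was taken as the compound concentration required to destroy 50% of the cells.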

[7] = Selectivity index, ratio of CC50 for human HepG2.2.15 cells to IC50 for HBV infected in human HepG2.2.15 cells assessed as inhibition of viral DNA replication; type: functional; procedure, shortened: as §2

Compound: CCC(=O)O[C@H]1C[C@@H]2C(=CC[C@@H]3[C@@]2(C)C(=O)C[C@]2(C)[C@@H]([C@@](C)(O)C(=O)CCC(C)(C)OC(C)=O)[C@H](O)C[C@@]32C)C(C)(C)[C@@H]1O
IC50 (Hepatitis B virus [1]): 14.4 µM
Ratio CC50/IC50 [2]: 8.7
IC50 (Hepatitis B virus [3]): 4.7 µM
IC50 (Hepatitis B virus [4]): 15.6 µM
Ratio CC50/IC50 [5]: 8.1
CC50 [6]: 126 µM

Compound: CCCC(=O)O[C@@H]1[C@@H](O)C[C@@H]2C(=CC[C@@H]3[C@@]2(C)C(=O)C[C@]2(C)[C@@H]([C@@](C)(O)C(=O)CCC(C)(C)OC(C)=O)[C@H](O)C[C@@]32C)C1(C)C
IC50 (Hepatitis B virus [1]): > 6.3 µM
Ratio CC50/IC50 [2]: <1
IC50 (Hepatitis B virus [3]): 4.7 µM
IC50 (Hepatitis B virus [4]): > 6.3 µM
Ratio CC50/IC50 [5]: <1
Ratio CC50/IC50 [7]: 1.3
CC50 [6]: 6.3 µM

Compound: COc1cccc(/C=C/C(=O)O[C@H]2C[C@@H]3C(=CC[C@@H]4[C@@]3(C)C(=O)C[C@]3(C)[C@@H]([C@@](C)(O)C(=O)CCC(C)(C)OC(C)=O)[C@H](OC(=O)/C=C/c5cccc(OC)c5)C[C@@]43C)C(C)(C)[C@@H]2OC(=O)/C=C/c2cccc(OC)c2)c1
IC50 (Hepatitis B virus [1]): > 719 µM
IC50 (Hepatitis B virus [3]): 51.2 µM
IC50 (Hepatitis B virus [4]): > 719 µM
Ratio CC50/IC50 [7]: >14
CC50 [6]: > 719 µM

Compound: CC(=O)OC(C)(C)CCC(=O)[C@](C)(O)[C@H]1[C@H](O)C[C@@]2(C)[C@@H]3C[C@@H](O)[C@]4(OC(=O)c5cccc(Cl)c5)[C@@H](C[C@H](O)[C@@H](O)C4(C)C)[C@]3(C)C(=O)C[C@]12C
IC50 (Hepatitis B virus [1]): 30.9 µM
Ratio CC50/IC50 [2]: 11.9
IC50 (Hepatitis B virus [3]): 7.2 µM
IC50 (Hepatitis B virus [4]): 24 µM
Ratio CC50/IC50 [5]: 15.3
Ratio CC50/IC50 [7]: 50.9
CC50 [6]: 366 µM

Compound: CC(=O)O[C@H]1C[C@H]2[C@]3(C)C(=O)C[C@]4(C)[C@@H]([C@@](C)(O)C(=O)CCC(C)(C)OC(C)=O)[C@H](OC(C)=O)C[C@@]4(C)[C@@H]3C[C@@H](O)[C@@]2(OC(=O)c2cccc(Cl)c2)C(C)(C)[C@@H]1OC(C)=O
IC50 (Hepatitis B virus [1]): 327 µM
Ratio CC50/IC50 [2]: >3.2
IC50 (Hepatitis B virus [3]): > 1050 µM
IC50 (Hepatitis B virus [4]): 178 µM
Ratio CC50/IC50 [5]: >5.9
CC50 [6]: > 1050 µM

Compound: COCC(=O)O[C@H]1C[C@H]2[C@]3(C)C(=O)C[C@]4(C)[C@@H]([C@@](C)(O)C(=O)CCC(C)(C)OC(C)=O)[C@H](OC(=O)COC)C[C@@]4(C)[C@@H]3C[C@@H](O)[C@@]2(OC(=O)c2cccc(Cl)c2)C(C)(C)[C@@H]1OC(=O)COC
IC50 (Hepatitis B virus [1]): > 1740 µM
IC50 (Hepatitis B virus [3]): > 1740 µM
IC50 (Hepatitis B virus [4]): > 1740 µM
CC50 [6]: > 1740 µM

Compound: CCOCC(=O)O[C@H]1C[C@H]2[C@]3(C)C(=O)C[C@]4(C)[C@@H]([C@@](C)(O)C(=O)CCC(C)(C)OC(C)=O)[C@H](OC(=O)COCC)C[C@@]4(C)[C@@H]3C[C@@H](O)[C@@]2(OC(=O)c2cccc(Cl)c2)C(C)(C)[C@@H]1OC(=O)COCC
IC50 (Hepatitis B virus [1]): > 710 µM
IC50 (Hepatitis B virus [3]): > 710 µM
IC50 (Hepatitis B virus [4]): > 710 µM
CC50 [6]: > 710 µM

Compound: CCOCC(=O)O[C@H]1C[C@@H]2C(=CC[C@@H]3[C@@]2(C)C(=O)C[C@]2(C)[C@@H]([C@@](C)(O)C(=O)CCC(C)(C)O)[C@H](OC(=O)COCC)C[C@@]32C)C(C)(C)[C@@H]1OC(=O)COCC
IC50 (Hepatitis B virus [1]): > 184 µM
Ratio CC50/IC50 [2]: <1
IC50 (Hepatitis B virus [3]): 84.6 µM
IC50 (Hepatitis B virus [4]): 101 µM
Ratio CC50/IC50 [5]: 1.8
Ratio CC50/IC50 [7]: 2.2
CC50 [6]: 184 µM

Compound: CCOCC(=O)O[C@H]1C[C@@H]2C(=CC[C@@H]3[C@@]2(C)C(=O)C[C@]2(C)[C@@H]([C@@](C)(O)C(=O)CCC(C)(C)OC(=O)COCC)[C@H](OC(=O)COCC)C[C@@]32C)C(C)(C)[C@@H]1OC(=O)COCC
IC50 (Hepatitis B virus [1]): > 1450 µM
IC50 (Hepatitis B virus [3]): 81.4 µM
IC50 (Hepatitis B virus [4]): 225 µM
Ratio CC50/IC50 [5]: >6.4
Ratio CC50/IC50 [7]: >17.8
CC50 [6]: > 1450 µM

Compound: CC(C)(O)CCC(=O)[C@](C)(O)[C@H]1[C@H](O)C[C@@]2(C)[C@@H]3CC=C4[C@@H](C[C@H](O)[C@@H](O)C4(C)C)[C@]3(C)C(=O)C[C@]12C
IC50 (Hepatitis B virus [1]): > 60.6 µM
Ratio CC50/IC50 [2]: <1
IC50 (Hepatitis B virus [3]): 31.4 µM
IC50 (Hepatitis B virus [4]): > 60.6 µM
Ratio CC50/IC50 [5]: <1
Ratio CC50/IC50 [7]: 1.9
CC50 [6]: 60.6 µM

Compound: C[C@H](Cn1cnc2c(N)ncnc21)OCP(=O)(O)O [TENOFOVIR ANHYDROUS]
Ratio CC50/IC50 [2]: >1.5
IC50 (Hepatitis B virus [3]): 0.49 µM
IC50 (Hepatitis B virus [4]): 1570 µM
Ratio CC50/IC50 [5]: >1.1
Ratio CC50/IC50 [7]: >3571.4
CC50 [6]: > 1740 µM

Second part, led by results:

IC50 (Hepatitis B virus [1]): > 807 µM
IC50 (Hepatitis B virus [3]): 17.3 µM
IC50 (Hepatitis B virus [4]): > 807 µM
Compound: CC(=O)O[C@H]1C[C@@H]2C(=CC[C@@H]3[C@@]2(C)C(=O)C[C@]2(C)[C@@H]([C@@](C)(O)C(=O)CCC(C)(C)OC(C)=O)[C@H](OC(C)=O)C[C@@]32C)C(C)(C)[C@@H]1OC(C)=O
Ratio CC50/IC50 [7]: >46.6
CC50 [6]: > 807 µM

IC50 (Hepatitis B virus [1]): > 650 µM
IC50 (Hepatitis B virus [3]): 19 µM
IC50 (Hepatitis B virus [4]): > 650 µM
Compound: CCC(=O)O[C@H]1C[C@@H]2C(=CC[C@@H]3[C@@]2(C)C(=O)C[C@]2(C)[C@@H]([C@@](C)(O)C(=O)CCC(C)(C)OC(C)=O)[C@H](OC(C)=O)C[C@@]32C)C(C)(C)[C@@H]1OC(=O)CC
Ratio CC50/IC50 [7]: >34.2
CC50 [6]: > 650 µM

IC50 (Hepatitis B virus [1]): > 560 µM
IC50 (Hepatitis B virus [3]): 10 µM
IC50 (Hepatitis B virus [4]): > 560 µM
Compound: CCOCC(=O)O[C@H]1C[C@@H]2C(=CC[C@@H]3[C@@]2(C)C(=O)C[C@]2(C)[C@@H]([C@@](C)(O)C(=O)CCC(C)(C)OC(C)=O)[C@H](OC(=O)COCC)C[C@@]32C)C(C)(C)[C@@H]1OC(=O)COCC
Ratio CC50/IC50 [7]: >55.8
CC50 [6]: > 560 µM

IC50 (Hepatitis B virus [1]): > 1740 µM
IC50 (Hepatitis B virus [3]): 11.6 µM
IC50 (Hepatitis B virus [4]): > 1740 µM
Compound: CC(=O)OC(C)(C)CCC(=O)[C@](C)(O)[C@H]1[C@H](O)C[C@@]2(C)[C@@H]3C[C@H]4O[C@@]45[C@@H](C[C@H](O)[C@@H](O)C5(C)C)[C@]3(C)C(=O)C[C@]12C
Ratio CC50/IC50 [7]: >150.5
CC50 [6]: > 1740 µM

IC50 (Hepatitis B virus [1]): > 961 µM
IC50 (Hepatitis B virus [3]): > 961 µM
IC50 (Hepatitis B virus [4]): > 961 µM
Compound: CC(=O)O[C@H]1C[C@H]2[C@]3(C)C(=O)C[C@]4(C)[C@@H]([C@@](C)(O)C(=O)CCC(C)(C)OC(C)=O)[C@H](OC(C)=O)C[C@@]4(C)[C@@H]3C[C@H]3O[C@]32C(C)(C)[C@@H]1OC(C)=O
CC50 [6]: > 961 µM

IC50 (Hepatitis B virus [1]): > 1670 µM
IC50 (Hepatitis B virus [3]): > 1670 µM
IC50 (Hepatitis B virus [4]): 768 µM
Compound: CCC(=O)O[C@H]1C[C@H]2[C@]3(C)C(=O)C[C@]4(C)[C@@H]([C@@](C)(O)C(=O)CCC(C)(C)OC(C)=O)[C@H](OC(=O)CC)C[C@@]4(C)[C@@H]3C[C@H]3O[C@]32C(C)(C)[C@@H]1OC(=O)CC
Ratio CC50/IC50 [5]: >2.2
CC50 [6]: > 1670 µM

IC50 (Hepatitis B virus [1]): 401 µM
IC50 (Hepatitis B virus [3]): > 618 µM
IC50 (Hepatitis B virus [4]): > 618 µM
Compound: CCCC(=O)O[C@H]1C[C@H]2[C@]3(C)C(=O)C[C@]4(C)[C@@H]([C@@](C)(O)C(=O)CCC(C)(C)OC(C)=O)[C@H](OC(=O)CCC)C[C@@]4(C)[C@@H]3C[C@H]3O[C@]32C(C)(C)[C@@H]1OC(=O)CCC
Ratio CC50/IC50 [2]: >2
CC50 [6]: > 618 µM

IC50 (Hepatitis B virus [1]): 592 µM
IC50 (Hepatitis B virus [3]): > 1110 µM
IC50 (Hepatitis B virus [4]): > 1110 µM
Compound: COCC(=O)O[C@H]1C[C@H]2[C@]3(C)C(=O)C[C@]4(C)[C@@H]([C@@](C)(O)C(=O)CCC(C)(C)OC(C)=O)[C@H](OC(=O)COC)C[C@@]4(C)[C@@H]3C[C@H]3O[C@]32C(C)(C)[C@@H]1OC(=O)COC
Ratio CC50/IC50 [2]: >1.9
CC50 [6]: > 1110 µM

IC50 (Hepatitis B virus [1]): > 633 µM
IC50 (Hepatitis B virus [3]): > 633 µM
IC50 (Hepatitis B virus [4]): > 633 µM
Compound: CCOCC(=O)O[C@H]1C[C@H]2[C@]3(C)C(=O)C[C@]4(C)[C@@H]([C@@](C)(O)C(=O)CCC(C)(C)OC(C)=O)[C@H](OC(=O)COCC)C[C@@]4(C)[C@@H]3C[C@H]3O[C@]32C(C)(C)[C@@H]1OC(=O)COCC
CC50 [6]: > 633 µM
